# Compound activity from PubChem.
# ROMK mod – ROMK potassium channel modulators, primary screen, cell-based, thallium flux, MLSMR library | Tet-inducible ROMK, thallium flux fluorescence; actives lie on both sides | 2% of 130,000 active | B-score at 10 µM;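 active = signal ratio slope over the read window, or its plate-corrected B-score, at least 3 SD from the plate mean, either direction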;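 note: B-score of the F/F0 ratio slope over 7 to 12 s after thallium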
# KCC2 mod – KCC2 cotransporter modulators, thallium flux, primary screen, cell-based, HEK293 KCC2, FluoZin-2 fluorescence, MLSMR. Solute carrier family 12 member 5 (Homo sapiens), Q9H2X9. KCC2 cells, thallium flux FluoZin-2 fluorescence. B-score of Tl+ flux slope (higher = more flux/activation; lower = inhibition) at 10 µM. 2.2% of 190,000 active;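 active = thallium flux slope and its plate-corrected score both differing from the plate sample mean at a set confidence after two filtering rounds, in either direction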;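 note: slope of fluorescence scaled to starting intensity during 10 to 20 s after thallium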
# Rad51 HR inh – human RAD51 strand exchange inhibitors, primary screen, biochemical, fluorescence; inhibition, % at 10 µM; hRad51 DNA strand exchange, fluorescence dequenching; 0.085% of 200,000 active; DNA repair protein RAD51 homolog 1 (Homo sapiens), Q06609;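 active = inhibition above 40% at the single screening dose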;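 note: 0% = DMSO control wells and 100% = blanks with heterologous ssDNA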
#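 material = hRad51 filaments on single-stranded DNA | timing = filaments 15 min 37 °C, then compound 30 min | signal = FRET fluorescence dequenching, excitation 485 nm, emission 520 nm | benchmarks = control wells and blank wells on each plate | evaluation = percent inhibition relative to plate controls and blanks | compound = 10 µM final, single point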
# PKD1 kinase inh – inhibitors of human PKD1 kinase, biochemical, fluorescence polarization | Serine/threonine-protein kinase D1 (Homo sapiens), Q15139 | PKD1 kinase fluorescence polarization assay | inhibition, % (test concentration not listed) | 0.056% of 200,000 active; in the data active = inhibition above about 50%
# Target sequence (Q15139 whole entry, looked up): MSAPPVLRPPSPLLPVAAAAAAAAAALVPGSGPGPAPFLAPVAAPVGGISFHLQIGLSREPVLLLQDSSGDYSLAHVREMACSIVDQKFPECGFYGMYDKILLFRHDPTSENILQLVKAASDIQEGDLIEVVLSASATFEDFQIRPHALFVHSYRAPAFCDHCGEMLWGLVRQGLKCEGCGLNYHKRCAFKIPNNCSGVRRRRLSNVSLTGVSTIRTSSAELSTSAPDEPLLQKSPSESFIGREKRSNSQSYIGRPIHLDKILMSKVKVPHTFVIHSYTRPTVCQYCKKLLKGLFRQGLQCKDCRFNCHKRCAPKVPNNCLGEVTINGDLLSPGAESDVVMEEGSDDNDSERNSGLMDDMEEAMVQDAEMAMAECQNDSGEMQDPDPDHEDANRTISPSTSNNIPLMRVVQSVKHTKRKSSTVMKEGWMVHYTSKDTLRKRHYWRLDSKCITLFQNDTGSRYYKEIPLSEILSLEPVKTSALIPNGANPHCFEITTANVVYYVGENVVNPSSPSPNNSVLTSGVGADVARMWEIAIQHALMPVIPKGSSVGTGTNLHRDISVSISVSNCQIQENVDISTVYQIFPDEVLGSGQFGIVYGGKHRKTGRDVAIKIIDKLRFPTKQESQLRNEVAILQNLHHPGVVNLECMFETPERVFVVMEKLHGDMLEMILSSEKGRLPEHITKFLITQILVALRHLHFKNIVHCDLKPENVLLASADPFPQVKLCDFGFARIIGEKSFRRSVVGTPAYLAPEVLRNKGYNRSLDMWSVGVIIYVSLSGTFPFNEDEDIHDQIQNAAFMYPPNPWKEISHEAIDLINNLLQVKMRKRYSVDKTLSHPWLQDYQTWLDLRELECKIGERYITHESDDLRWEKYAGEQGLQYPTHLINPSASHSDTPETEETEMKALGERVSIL
# An asterisk follows results filed as active; nt = not tested or not shown. Rows were chosen to be rich in hits. Some 3% of all compounds tested hit in one or more screens of this group.
SMILES,ROMK mod,KCC2 mod,Rad51 HR inh,PKD1 kinase inh
C=CCN1C(=O)N/C(=C/c2ccc(N3CCOCC3)o2)C1=O,-3.79*,0.592,-15.0,-9.9
CSc1nsc2nc(=O)c(/C=C3\C(C)=Nc4ccc(C)cc43)c(N)n12,0.508,-0.853,-50.9,-2.4
O=C(N/N=C/c1ccc([N+](=O)[O-])cc1)c1cc(C2CC2)nc2ccccc12,nt,0.233,-3.0,nt
COC(=O)c1nc(N)sc1-c1ccccc1,0.353,-2.16,75.5*,-2.7
O=C(CCC1CCCN(C(=O)c2ccc3[nH]ccc3c2)C1)N1CCN(c2ccccn2)CC1 (stereo not drawn),0.351,-1.29,-2.8,-0.3
COC(=O)c1cccc(NC(=O)CSc2nc3cccnc3n2C)c1,-3.37*,nt,-2.9,-18.6
O=C(NC(=S)Nc1nc2ccccc2s1)c1cccs1,0.537,72.3*,-10.8,-4.7
O=C1/C(=C/c2ccc(O)cc2)SC(=S)N1Cc1cccnc1,-0.0626,0.899,-30.0,0.6
c1ccc2c(c1)oc1c(NCc3ccc4c(c3)OCO4)ncnc12,-2.4,-5.1*,10.2,-2.9
COc1ccccc1C(=O)C1CCCN(C(=O)CN2CCCCC2=O)C1 (stereo not drawn),1.25,nt,nt,-12.6
CC(=O)NC(=S)c1c(N)n(Cc2ccccc2)c(=O)n(C)c1=O,-0.0231,3.9*,-27.5,-6.0
O=C(/C=C/c1cccs1)NC(=S)Nc1ccccc1,1.14,nt,4.4,-4.0
CCSC1=NCCN1C(=O)c1ccc(S(=O)(=O)N(C)C)cc1,0.198,1.16,41.1*,-0.7
COc1ccc(NCc2nnc(SCC(=O)N3CCCc4ccccc43)o2)cc1,nt,nt,-7.3,-15.3
CCC(=O)Nc1cccc(NC(=S)NC(=O)c2ccc(Cl)cc2Cl)c1,nt,0.463,nt,-4.7
Cc1cccc(C(=O)NC(=S)NNC(=O)c2ccccc2Cl)c1,nt,40.1*,2.9,-10.7
COc1ccc(C(=O)NC(=S)NCc2cccnc2)cc1Br,nt,1.01,-0.1,3.6
C/C(=N\NC(=O)CSc1ncccn1)c1ccc2c(c1)OCCO2,-0.593,1.26,-3.4,8.0
O=C(NC(=S)N1CCN(Cc2ccc3c(c2)OCO3)CC1)c1cccc(Br)c1,4.89*,79.4*,2.3,-7.4
NS(=O)(=O)c1ccc(CCNC(=O)c2cccc([N+](=O)[O-])c2)cc1,-0.489,0.845,nt,-1.0
CCOc1ccc(C(=O)/C=C/c2ccc(OC)c(OC)c2)cc1,1.6,-0.385,-1.3,-0.4
Cc1cc(O)c(C=O)c2c1C(=O)Oc1c(CO)c(O)c3c(c1O2)C(O)OC3=O (stereo not drawn),nt,0.209,65.9*,11.5
O=C(NC(=S)N1CCCCCC1)c1ccc(Cl)cc1Cl,7.05*,88.2*,nt,-4.2
CCOC(=O)c1c(NC(=O)C2C3CCC(O3)C2C(=O)O)sc2c1CCC(CC)C2 (stereo not drawn),-0.707,-0.465,3.9,-6.6
CC1(C)Cc2c(sc3c2C2=NCCN2C=N3)CO1,0.655,6.97*,-8.9,-0.3
SMILES,ROMK mod,KCC2 mod,Rad51 HR inh,PKD1 kinase inh
O=C(NC(=S)N1CCN(c2ccc([N+](=O)[O-])cc2)CC1)c1ccc(F)cc1,0.342,24.8*,1.1,-10.4
CC(C)NC(=S)N/N=C/C1=CCC2CC1C2(C)C (stereo not drawn),-0.0536,-0.00641,-4.9,-5.6
O=C(/C=C/c1ccc(Br)o1)Nc1nnc(C2CC2)s1,nt,-0.715,-22.8,nt
COc1ccc(NS(=O)(=O)c2ccc(NC(=S)NC(=O)/C=C/c3ccccc3)cc2)nn1,nt,-0.0719,-2.4,-1.4
C=C(C)C(=O)Nc1cccc(C2=NOC3(C2)C[C@H](C(N)=O)N(C(=O)/C=C/C)C3)c1 (stereo partly drawn),nt,-0.5,1.1,nt
Cc1c(NC(=S)NC(=O)c2ccco2)cccc1-c1nc2ncccc2o1,-0.88,13*,-0.3,2.6
O=C(NNC1=Nc2ccccc2SC1)c1ccc(F)cc1,nt,1.06,-7.5,nt
O=C1/C(=C/c2cccnc2)Sc2ccccc21,-4.49*,0.393,-2.8,0.3
[O-]/[N+](=C/c1ccc(F)cc1)c1ccccc1,-0.48,nt,2.6,-11.4
Cn1c(=O)n(C)c2cc(NS(=O)(=O)c3ccc(C(C)(C)C)cc3)ccc21,-1.32,0.0224,18.4,3.2
NC(=O)c1ccc2c(=O)n3c(-c4cc(Cl)c(N)c(Cl)c4)csc3nc2c1,nt,0.00324,4.8,nt
CCCCN=Cc1c(C)[nH]n(-c2ccccc2)c1=S,-1.85,0.429,28.3,4.3
Cc1nc(NCCc2ccc(S(N)(=O)=O)cc2)c2c(C)c(C)sc2n1,1.04,20.9*,0.3,-3.1
Cc1ccc(OCC(=O)NNC(=O)C(=O)NC(C)(C)C)cc1,nt,13*,6.1,-3.0
Cn1ncc([N+](=O)[O-])c1C(=O)N/N=C/c1cccc([N+](=O)[O-])c1,nt,nt,2.8,4.1
O=C(N/N=C/c1ccc([N+](=O)[O-])s1)c1ccccc1Br,nt,0.896,2.9,-0.3
CCOC(=O)c1c(-c2ccc(C)o2)csc1NC(=S)NC(=O)c1ccccc1Br,nt,nt,1.6,3.6
O=C(NC(=S)N1CCN(c2nc(-c3ccccc3)cs2)CC1)c1cncc(Br)c1,4.82*,70.2*,4.8,0.0
Cc1ccc(C(=O)NC(=S)NNC(=O)COc2ccccc2C)cc1,3.05*,31.1*,1.2,-3.2
FC(F)(F)c1cnc(NNC(=S)Nc2ccc(Cl)cc2)c(Cl)c1,1.23,30.1*,0.2,6.3
CCOC(=O)C1=NN(C(=O)c2ccccc2)C(O)(c2ccc(C)cc2)C1 (stereo not drawn),1.64,52*,-6.9,-2.2
COc1ccc(C)cc1S(=O)(=O)N(C)CC(=O)Nc1ccccc1,nt,1.79,19.8,-2.2
COc1cccc(C(=O)NC(=S)Nc2ccc3c4c(cccc24)CC3)c1,nt,5.01*,-9.2,-3.3
Cc1cc(C)c(S(=O)(=O)/N=C2/C=C(Sc3ncn[nH]3)C(=O)c3ccccc32)cc1C,-4.9*,-0.567,-1.1,-11.9
CCCOc1cccc(C(=O)NC(=S)Nc2cccc(C(F)(F)F)c2)c1,nt,10.5*,-5.3,-8.0
SMILES,ROMK mod,KCC2 mod,Rad51 HR inh,PKD1 kinase inh
COc1ccccc1-c1nnc(NC(=O)c2ccc(S(=O)(=O)N(C)Cc3ccccc3)cc2)o1,-3.35*,nt,-7.3,-0.2
COc1ccc(OC)c(S(=O)(=O)NC(N)=NCCc2ccccc2OC)c1,nt,-0.149,1.4,0.1
O=C(NNC(=S)Nc1cccc2ccccc12)c1cccc(Br)c1,-0.485,13.8*,2.3,1.6
CCCn1c(N)c(C(=S)NC(=O)C2CC2)c(=O)n(C)c1=O,nt,14.1*,nt,-10.0
CCOc1ccccc1NC(=O)NC(C)c1ccncc1 (stereo not drawn),0.674,0.0615,12.3,-2.5
O=C(NC(=S)Nc1cccc(Cl)c1N1CCCC1)c1ccc(-c2cccc([N+](=O)[O-])c2)o1,nt,2.97*,-1.6,-15.2
CCOC(=O)c1c(-c2ccccc2)csc1NC(=S)NC,1.84,35.6*,0.7,-3.1
CSc1nc2[nH]c3c(c2c2nncn12)CC(C)(C)OC3,-0.129,0.44,7.5,0.6
N#Cc1c2c(c(-c3ccccc3Cl)[nH]c1=S)CCCC2,0.363,40*,-35.5,1.4
COc1ccc(CNC(=O)C(c2ccc(C)o2)N(Cc2cccs2)C(=O)Cc2cccs2)cc1 (stereo not drawn),nt,-2.35,-5.9,-7.1
